Source: ChEMBL document CHEMBL5346929, “Designed switch from covalent to non-covalent inhibitors of carboxylesterase Notum activity” (Eur J Med Chem, 2023)

Key:
[1] = target: T1, Palmitoleoyl-protein carboxylesterase NOTUM (Homo sapiens, UniProt Q6P988); experiment: Inhibition of human recombinant Notum (81 to T451 residues) expressed in HEK293S cells using OPTS as substrate incubated for 40 mins by microplate reader analysis
T1 sequence (Q6P988 whole entry): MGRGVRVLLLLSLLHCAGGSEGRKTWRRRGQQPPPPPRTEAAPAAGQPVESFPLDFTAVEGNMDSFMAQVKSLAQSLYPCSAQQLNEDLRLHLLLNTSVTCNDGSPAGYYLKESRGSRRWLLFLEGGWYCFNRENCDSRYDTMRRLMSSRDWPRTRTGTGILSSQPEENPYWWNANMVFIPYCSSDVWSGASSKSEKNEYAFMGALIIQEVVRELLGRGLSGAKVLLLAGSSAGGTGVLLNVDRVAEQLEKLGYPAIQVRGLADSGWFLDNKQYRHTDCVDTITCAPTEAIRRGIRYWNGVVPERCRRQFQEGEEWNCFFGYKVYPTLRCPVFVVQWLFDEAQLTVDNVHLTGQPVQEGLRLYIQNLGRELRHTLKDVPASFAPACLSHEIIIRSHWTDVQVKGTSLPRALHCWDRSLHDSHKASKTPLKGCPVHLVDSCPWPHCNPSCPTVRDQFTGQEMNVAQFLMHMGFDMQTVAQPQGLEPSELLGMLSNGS

[2] = target: T1, Palmitoleoyl-protein carboxylesterase NOTUM; experiment: Inhibition of human recombinant Notum (81 to T451 residues) expressed in HEK293S cells using OPTS as substrate at 10 uM incubated for 40 mins by microplate reader analysis relative to control
Method in brief: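 Biochemical assay with the Notum 81–451 C330S construct and the synthetic fluorescent substrate OPTS.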

[3] = test system: liver microsomes (Mus musculus); experiment: Metabolic stability in mouse liver microsome assessed as intrinsic clearance measured upto 60 mins by LC-MS/MS analysis; details: read-out: CLH

IC50 [1] | inhibition at 10 µM [2] | microsomal CLint [3] | Structure (SMILES)
Not Active | < 20% |  | CC(=O)N1CCC(c2ccccc2)C1 (stereo unspecified)
 | 20% |  | CC(=O)N1CCc2cc(C#N)ccc21
 | 20% |  | CC(=O)n1ncc2ccccc21
 | 20% |  | CC(=O)N1CCS(=O)(=O)c2ccccc21
 | 20% |  | CC(=O)N(C)c1ccccc1C
 | 20% |  | CCN1CCc2c(Cl)cccc21
Not Active | < 20% |  | CC(=O)n1cnc2ccccc21
 | 20% |  | O=C1CCCN1c1ccccc1
 |  | 74 µL/min/mg | O=C1CCC2Cc3ccccc3N12 (racemic)
